High-throughput results deposited in PubChem by several laboratories.
The list is not random: actives were taken first. Their share in the collection is about 2.2%.
PHOSPHO1 inh: blocks human PHOSPHO1 phosphatase activity. Q8TCT1. recombinant PHOSPHO1, absorbance phosphatase assay. inhibition, % at 13.3 µM. 290,000 tested, 1.1% active; in the data active = inhibition above about 60%
Target sequence (Q8TCT1 whole entry, looked up): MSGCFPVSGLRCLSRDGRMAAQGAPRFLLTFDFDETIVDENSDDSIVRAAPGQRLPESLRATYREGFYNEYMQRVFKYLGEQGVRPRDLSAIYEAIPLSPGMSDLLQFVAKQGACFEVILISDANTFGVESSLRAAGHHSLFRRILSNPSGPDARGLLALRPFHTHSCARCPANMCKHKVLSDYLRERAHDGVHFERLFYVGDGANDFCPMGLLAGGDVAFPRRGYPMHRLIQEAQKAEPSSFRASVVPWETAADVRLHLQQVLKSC
IMP-1 inhibitor: blocks Pseudomonas aeruginosa IMP-1 metallo-beta-lactamase. purified IMP-1, nitrocefin hydrolysis, epi-absorbance fluorescence. inhibition, % at 5.6 µM. AID 1556. 290,000 tested, 0.45% active;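 active = inhibition above the mean plus 3 SD of all compounds in the same screening run, cut at about 4.5% in these data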;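 note: 0% = IMP-1 with DMSO and 100% = DMSO wells lacking enzyme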
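Assay system: purified recombinant IMP-1 beta-lactamase. Input: IMP-1 0.2 nM before substrate addition. Buffer or medium: Zinc- and detergent-supplemented HEPES buffer, pH 7.1. Schedule: 25 °C, 15 min preincubation, 25 min reaction. Signal: Epi-absorbance fluorescence, 480 nm excitation, 530 nm emission. Evaluation: percent inhibition from optical density relative to buffer-blank wells.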
CR mimetic SO: yeast age-related superoxide inhibition as caloric restriction mimetic | superoxide response (% of plate mean), % at 10 µM | AID 2690 | S. cerevisiae aged cells, superoxide DHE fluorescence; active compounds read low | 330,000 tested, 0.18% active;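 active = superoxide response under a set limit, about three screen SD below normal, cut at about 65% in these data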;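 note: yeast aged for seven days with compound at 30 °C before DHE staining; 100% = average MFI of all compound-treated wells on the plate with controls excluded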
PvdQ acylase: P. aeruginosa PvdQ acylase inhibition. purified PvdQ acylase, fluorescence plate reader. 340,000 tested, 0.063% active. AID 488965. inhibition, % at 10 µM; in the data active = inhibition above about 30%, passing the limit was not always enough;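 note: 0% = vehicle neutral wells and 100% = reference inhibitor wells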
VIM-2 inhibitor: blocks Pseudomonas aeruginosa VIM-2 metallo-beta-lactamase. inhibition, % at 5.6 µM. purified VIM-2, nitrocefin hydrolysis, epi-absorbance fluorescence. 290,000 tested, 0.89% active;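 active = inhibition above the mean of all tested compounds plus 3 SD, cutoff set per screening run, cut at about 7.5% in these data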;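 note: red hydrolysis product quenches plate fluorescence so inhibitors raise well fluorescence; 0% = enzyme with DMSO and 100% = DMSO without enzyme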
Superoxide pick: yeast aging superoxide inhibition, cherry pick confirmation; S. cerevisiae aging, superoxide DHE fluorescence; active compounds read low; superoxide response (% of plate), % at 10 µM; 850 tested, 1% active; shares compounds with CR mimetic SO;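 active = superoxide signal below 65% of the plate average of sample wells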;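 note: cells aged with compound for 7 days at 30 degrees C before staining; 100% equals mean DHE fluorescence of all compound wells on the plate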
DHE fluor count: DHE fluorescence interference, counter-screen artifact. shares compounds with CR mimetic SO. S. cerevisiae BY4741, flow cytometry; active compounds read low. fluorescence response, % at 10 µM. 850 tested, under 10 active;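 active = fluorescence response below 15%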;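 note: percent of the mean fluorescence averaged over all compound wells on the plate; lower means stronger quenching of DHE signal or ROS scavenging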
The depositor's hits bear a star; . = not tested or not shown.

SMILES	PHOSPHO1 inh	IMP-1 inhibitor	CR mimetic SO	PvdQ acylase	VIM-2 inhibitor	Superoxide pick	DHE fluor count
COc1cc([N+](=O)[O-])ccc1NC(=O)NCC1CCN(Cc2ccc(Cl)cc2)CC1	28	2	30*	-16	1	104	111
O=C(Nc1ccccc1)C(=O)Nc1cccnc1	3	-2	114	-10	-1	.	.
CC(Oc1ccc(F)cc1)C(=O)Nc1ccccc1N1CCCCC1 (configuration not stated)	56	-3	112	-6	-4	.	.
COc1ccc(NC(=O)CN2CCN(c3ccccn3)CC2)cc1Cl	1	-1	55*	-9	1	99	97
CC(=O)Nc1ccc(-c2csc(N/N=C(/C)c3ccccc3)n2)cc1	22	-3	83	1	-3	.	.
Cc1ccc(C(=O)Nc2cccc3ccccc23)cc1	46	-3	124	6	-3	.	.
CCc1ccc(N2CCN(C(=O)c3ccc(OC)c(OC)c3)CC2)cc1	10	-1	86	-16	4	.	.
COc1cccc(-c2ccc(NC(=O)C3CCCN(Cc4nccn4C)C3)cc2)c1 (configuration not stated)	24	1	96	-6	3	.	.
CSc1ncc(Cl)c(C(=O)Nc2cccc(Cl)c2)n1	24	-4	94	28	-2	96	99
CCOC(=O)c1cnc2c(F)ccc(F)c2c1Sc1ccccc1	20	-2	62*	17	-3	86	111
COc1ccccc1C(=O)N1c2ccccc2Sc2ccccc21	7	-4	111	-11	1	.	.
Cc1ccc(S(=O)(=O)N(CC(=O)Nc2ccc(C(N)=O)cc2)C(=O)N2CCN(C)CC2)cc1	.	.	65*	-6	.	114	99
COc1ccc(NC(=O)CN2CCN(c3ccc(F)cc3)CC2)cc1Cl	7	-3	115	-7	-1	.	.
Cc1cccn2c(=O)c3cc(C(=O)NCCN4CCOCC4)c(=N)n(CCCN4CCOCC4)c3nc12	52	-3	103	-10	2	.	.
Cc1cccc(C)c1NC1=NC(=S)N(c2ccccc2)C12CCOC(C)(C)C2 (configuration not stated)	7	-3	90	-11	-1	.	.
CCOc1ccc(CCNC(=O)Cn2ncn3nc(-c4ccc(OC)cc4)cc3c2=O)cc1OCC	32	-2	113	-23	-2	.	.
COC(=O)C1C(=O)C=C(Nc2ccc(F)cc2)CC1c1ccc(OC)cc1 (configuration not stated)	-10	-3	65*	-12	-2	113	105
CCOc1cc(C(=O)CCC(=O)OCC(=O)Nc2ccc(F)cc2)ccc1O	.	.	.	3	.	.	.
CN(C1CCCCC1)S(=O)(=O)c1ccc(S(=O)(=O)N(CC(=O)Nc2ccccc2)C2CC2)cc1	14	-1	108	-12	-2	.	.
CCn1c(Cn2nnc(-c3ccccc3)n2)nnc1SCC(=O)Nc1ccc(C(C)=O)cc1	46	-4	89	-4	-2	.	.
CCOc1ccc(C(c2nnnn2C(C)(C)C)N2CCN(C(=O)c3ccco3)CC2)cc1 (configuration not stated)	-120	0	90	6	0	.	.
CCn1c2ccccc2c2cc(NC(=O)C(C)C)ccc21	49	0	90	-17	-2	107	104
COc1ccc(/C=C2\SC(=S)N(CCCC(=O)Nc3ccc(C(=O)O)cc3)C2=O)cc1OC	43	-1	63*	15	1	93	97
Cc1ccc(-n2nc3c(N4CCC(C(=O)N5CCC(C(N)=O)CC5)CC4)nnc(C)c3c2C)cc1	10	-3	77	-4	1	.	.
Cc1ccc(S(=O)(=O)N2CCCOC2CNC(=O)C(=O)NCCCn2ccnc2)cc1 (configuration not stated)	-5	-1	112	2	-2	.	.
SMILES	PHOSPHO1 inh	IMP-1 inhibitor	CR mimetic SO	PvdQ acylase	VIM-2 inhibitor	Superoxide pick	DHE fluor count
Cc1cc(Cl)ccc1OC(C)C(=O)Nc1ccc(C(=O)Nc2ccccc2C(=O)O)cc1 (configuration not stated)	8	1	142	-4	1	.	.
CC1CC(C)CN(S(=O)(=O)CCNC(=O)c2ccc3c(c2)OCO3)C1 (configuration not stated)	.	.	108	-15	.	.	.
Cc1ccc(S(=O)(=O)N2CCCC2)cc1C(=O)Nc1ccc(-n2cnnn2)cc1	.	.	100	5	.	.	.
Cc1ccc(C(=O)N2CCN(c3ccccc3Cl)CC2)cc1[N+](=O)[O-]	20	-5	73	-12	-3	92	99
CCCCCc1ccc(OCCCC[n+]2ccccc2)c(CCCCC)c1	-17	0	89	-4	-2	88	97
Cn1cc(C2CC(c3ccccc3)=NN2C(=O)c2ccccc2)c2ccccc21 (configuration not stated)	2	0	59*	-1	-3	93	103
O=C(O)CCC1(CCC(=O)O)CCCC(CCC(=O)O)(CCC(=O)O)C1=O	.	.	.	-18	.	.	.
